Data as given in ChEMBL document CHEMBL5303300, “EUbOPEN Chemogenomics Library - Multiplex” (2023).
Values joined by “and” are separate entries in the source; they are usually repeats but may differ in a detail not shown here. Equal entries are not always repeated.

Test system: HEK-293T
Experiment: Multiplex assay against HEK293T
Format: toxicity, cell-based
Settings: human, number of replicates 2
In short: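 Four dyes were applied at seeding to live cells: Hoechst33342, BioTracker Green Microtubule Cytoskeleton Dye, MitoTracker Red and Annexin V Alexa Fluor 680. Imaging after compound addition used a CQ1 microscope at 37°C and 5% CO2. CellPathfinder machine-learning gating then sorted cells into Hoechst high-intensity objects or normal cells, normal cells into healthy, pyknosed or fragmented nuclei, and pyknosed cells into mitotic or apoptotic, with tubulin, mitochondrial-mass and membrane-permeability phenotypes given as per cents of healthy-nucleus cells.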

[1] = 12 h, 1 µM, compound concentration 1 uM
[2] = 12 h, 10 µM, compound concentration 10 uM
[3] = 24 h, 1 µM, compound concentration 1 uM
[4] = 24 h, 10 µM, compound concentration 10 uM
[5] = 48 h, 1 µM, compound concentration 1 uM
[6] = 48 h, 10 µM, compound concentration 10 uM

COc1ccc(-c2cc3c(C)nc(N)nc3n([C@H]3CC[C@H](OCCO)CC3)c2=O)cn1 [PF-04691502]
Population Apoptotic (%) [1]: 74% and 67%
Population Fragmented Nuclei (%) [1]: 3% and 2%
Population Healthy Nuclei (%) [1]: 86% and 87%
Population Hoechst High Intensity Objects (%) [1]: 12% and 13%
Population Membrane Permeable-Phenotype (%) [1]: 0% and 2%
Population Mitochondria Different-Phenotype (%) [1]: 36% and 56%
Population Mitotic Cells (%) [1]: 25% and 32%
Population Normal (%) [1]: 87% and 86%
Population Pyknosed Nuclei (%) [1]: 10%
Population Tubulin-Different-Phenotype (%) [1]: 60% and 67%
Total Cell Count [1]: 425 and 310
Population Apoptotic (%) [2]: 73% and 71%
Population Fragmented Nuclei (%) [2]: 7% and 3%
Population Healthy Nuclei (%) [2]: 69% and 75%
Population Hoechst High Intensity Objects (%) [2]: 24% and 19%
Population Membrane Permeable-Phenotype (%) [2]: 1% and 5%
Population Mitochondria Different-Phenotype (%) [2]: 80% and 72%
Population Mitotic Cells (%) [2]: 26% and 28%
Population Normal (%) [2]: 75% and 80%
Population Pyknosed Nuclei (%) [2]: 23% and 21%
Population Tubulin-Different-Phenotype (%) [2]: 77% and 78%
Total Cell Count [2]: 170 and 187
Population Apoptotic (%) [3]: 71% and 78%
Population Fragmented Nuclei (%) [3]: 7%
Population Healthy Nuclei (%) [3]: 76% and 81%
Population Hoechst High Intensity Objects (%) [3]: 24% and 20%
Population Membrane Permeable-Phenotype (%) [3]: 1%
Population Mitochondria Different-Phenotype (%) [3]: 40% and 55%
Population Mitotic Cells (%) [3]: 28% and 21%
Population Normal (%) [3]: 75% and 79%
Population Pyknosed Nuclei (%) [3]: 16% and 10%
Population Tubulin-Different-Phenotype (%) [3]: 64% and 68%
Total Cell Count [3]: 314 and 266
Population Apoptotic (%) [4]: 66% and 60%
Population Fragmented Nuclei (%) [4]: 9% and 7%
Population Healthy Nuclei (%) [4]: 70% and 77%
Population Hoechst High Intensity Objects (%) [4]: 26% and 30%
Population Membrane Permeable-Phenotype (%) [4]: 2% and 0%
Population Mitochondria Different-Phenotype (%) [4]: 72% and 61%
Population Mitotic Cells (%) [4]: 33% and 40%
Population Normal (%) [4]: 73% and 69%
Population Pyknosed Nuclei (%) [4]: 20% and 14%
Population Tubulin-Different-Phenotype (%) [4]: 79% and 69%
Total Cell Count [4]: 163 and 192
Population Apoptotic (%) [5]: 70% and 77%
Population Fragmented Nuclei (%) [5]: 9% and 10%
Population Healthy Nuclei (%) [5]: 69% and 65%
Population Hoechst High Intensity Objects (%) [5]: 28% and 27%
Population Membrane Permeable-Phenotype (%) [5]: 0% and 1%
Population Mitochondria Different-Phenotype (%) [5]: 42% and 44%
Population Mitotic Cells (%) [5]: 29% and 22%
Population Normal (%) [5]: 71% and 72%
Population Pyknosed Nuclei (%) [5]: 20% and 24%
Population Tubulin-Different-Phenotype (%) [5]: 69% and 75%
Total Cell Count [5]: 275 and 280
Population Apoptotic (%) [6]: 70% and 64%
Population Fragmented Nuclei (%) [6]: 14% and 18%
Population Healthy Nuclei (%) [6]: 74%
Population Hoechst High Intensity Objects (%) [6]: 31% and 28%
Population Membrane Permeable-Phenotype (%) [6]: 0% and 1%
Population Mitochondria Different-Phenotype (%) [6]: 40% and 27%
Population Mitotic Cells (%) [6]: 30% and 35%
Population Normal (%) [6]: 68% and 71%
Population Pyknosed Nuclei (%) [6]: 10% and 6%
Population Tubulin-Different-Phenotype (%) [6]: 61% and 50%
Total Cell Count [6]: 273 and 293

Cc1c(C(=O)Nc2ccc(N3C[C@@H](C)O[C@@H](C)C3)nc2)cccc1-c1ccc(OC(F)(F)F)cc1 [SONIDEGIB]
Population Apoptotic (%) [1]: 36% and 33%
Population Fragmented Nuclei (%) [1]: 3%
Population Healthy Nuclei (%) [1]: 85% and 86%
Population Hoechst High Intensity Objects (%) [1]: 3% and 6%
Population Membrane Permeable-Phenotype (%) [1]: 3%
Population Mitochondria Different-Phenotype (%) [1]: 12%
Population Mitotic Cells (%) [1]: 63% and 66%
Population Normal (%) [1]: 96% and 93%
Population Pyknosed Nuclei (%) [1]: 11% and 9%
Population Tubulin-Different-Phenotype (%) [1]: 43% and 46%
Total Cell Count [1]: 668 and 769
Population Apoptotic (%) [2]: 55% and 57%
Population Fragmented Nuclei (%) [2]: 3% and 4%
Population Healthy Nuclei (%) [2]: 84% and 85%
Population Hoechst High Intensity Objects (%) [2]: 7% and 10%
Population Membrane Permeable-Phenotype (%) [2]: 3% and 1%
Population Mitochondria Different-Phenotype (%) [2]: 18% and 15%
Population Mitotic Cells (%) [2]: 44% and 42%
Population Normal (%) [2]: 92% and 89%
Population Pyknosed Nuclei (%) [2]: 11% and 10%
Population Tubulin-Different-Phenotype (%) [2]: 56% and 45%
Total Cell Count [2]: 652 and 496
Population Apoptotic (%) [3]: 39% and 27%
Population Fragmented Nuclei (%) [3]: 3% and 4%
Population Healthy Nuclei (%) [3]: 90% and 89%
Population Hoechst High Intensity Objects (%) [3]: 6% and 7%
Population Membrane Permeable-Phenotype (%) [3]: 3% and 2%
Population Mitochondria Different-Phenotype (%) [3]: 5% and 3%
Population Mitotic Cells (%) [3]: 60% and 72%
Population Normal (%) [3]: 93% and 92%
Population Pyknosed Nuclei (%) [3]: 6% and 5%
Population Tubulin-Different-Phenotype (%) [3]: 30% and 33%
Total Cell Count [3]: 984 and 1195
Population Apoptotic (%) [4]: 53% and 55%
Population Fragmented Nuclei (%) [4]: 6% and 7%
Population Healthy Nuclei (%) [4]: 83%
Population Hoechst High Intensity Objects (%) [4]: 6% and 8%
Population Membrane Permeable-Phenotype (%) [4]: 3%
Population Mitochondria Different-Phenotype (%) [4]: 5%
Population Mitotic Cells (%) [4]: 46% and 45%
Population Normal (%) [4]: 93% and 91%
Population Pyknosed Nuclei (%) [4]: 9%
Population Tubulin-Different-Phenotype (%) [4]: 30% and 28%
Total Cell Count [4]: 975 and 681
Population Apoptotic (%) [5]: 17% and 12%
Population Fragmented Nuclei (%) [5]: 12%
Population Healthy Nuclei (%) [5]: 84%
Population Hoechst High Intensity Objects (%) [5]: 7% and 10%
Population Membrane Permeable-Phenotype (%) [5]: 5% and 4%
Population Mitochondria Different-Phenotype (%) [5]: 0%
Population Mitotic Cells (%) [5]: 82% and 87%
Population Normal (%) [5]: 92% and 89%
Population Pyknosed Nuclei (%) [5]: 3%
Population Tubulin-Different-Phenotype (%) [5]: 12% and 15%
Total Cell Count [5]: 2699 and 2880
Population Apoptotic (%) [6]: 14% and 19%
Population Fragmented Nuclei (%) [6]: 13% and 10%
Population Healthy Nuclei (%) [6]: 83% and 86%
Population Hoechst High Intensity Objects (%) [6]: 8% and 7%
Population Membrane Permeable-Phenotype (%) [6]: 4% and 5%
Population Mitochondria Different-Phenotype (%) [6]: 0%
Population Mitotic Cells (%) [6]: 85% and 80%
Population Normal (%) [6]: 91% and 92%
Population Pyknosed Nuclei (%) [6]: 2% and 3%
Population Tubulin-Different-Phenotype (%) [6]: 12% and 8%
Total Cell Count [6]: 2536 and 1733
